According to ChEMBL document CHEMBL1141143, “Novel 17beta-substituted conformationally constrained neurosteroids that modulate GABA A receptors” (J Med Chem, 2005):

Molecular target: GABA-A receptor; anion channel (Rattus norvegicus) (UniProt O09028+P15431+P18506+P18508+P19969+P20236+P23574+P23576+P28471+P28473+P30191+P62813+P63079+P63138+Q91ZM7+Q9ES14)
Assay: Displacement of [3H]EBOB from GABA-A receptors of rat cerebellum
Format: tissue-based
How it was run: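 Rat cerebellar synaptosomal membranes: homogenized in 0.32 M sucrose, differentially centrifuged, water-lysed, Tris HCl (pH 7.4) washed, frozen; thawed membranes spun in 50 mM Tris HCl with 0.2 M NaCl. Incubated 2 h at 25 °C with 1 nM [3H]EBOB; nonspecific binding with 50 µM picrotoxin. Duplicates filtered on GF/B. Specific binding ratio with/without steroid fitted by nonlinear regression; mean ± SEM.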

SMILES	Ks [nM]
C=C=C[C@H](O)[C@H]1CC[C@H]2[C@@H]3CC[C@H]4C[C@H](O)CC[C@]4(C)[C@H]3CC[C@]12C	810
C=C=C[C@@H](O)[C@H]1CC[C@H]2[C@@H]3CC[C@H]4C[C@H](O)CC[C@]4(C)[C@H]3CC[C@]12C	2.8
C#C[C@@H](OC)[C@H]1CC[C@H]2[C@@H]3CC[C@H]4C[C@H](O)CC[C@]4(C)[C@H]3CC[C@]12C	802
Cc1ccc(C#C[C@H]2CC[C@H]3[C@@H]4CC[C@H]5C[C@H](O)CC[C@]5(C)[C@H]4CC[C@]23C)cc1	4100
COc1ccc(C#C[C@@H](O)[C@H]2CC[C@H]3[C@@H]4CC[C@H]5C[C@H](O)CC[C@]5(C)[C@H]4CC[C@]23C)cc1	870
C#CC(=O)[C@H]1CC[C@H]2[C@@H]3CC[C@H]4C[C@H](O)CC[C@]4(C)[C@H]3CC[C@]12C	844
CC(=O)[C@H]1CC[C@H]2[C@@H]3CC[C@H]4C[C@H](O)CC[C@]4(C)[C@H]3CC[C@]12C	198
CC(O)C#C[C@H]1CC[C@H]2[C@@H]3CC[C@H]4C[C@H](O)CC[C@]4(C)[C@H]3CC[C@]12C (stereo partly drawn)	946
C#C[C@@H](O)[C@H]1CC[C@H]2[C@@H]3CC[C@H]4C[C@H](O)CC[C@]4(C)[C@H]3CC[C@]12C	145
C#C[C@H](O)[C@H]1CC[C@H]2[C@@H]3CC[C@H]4C[C@H](O)CC[C@]4(C)[C@H]3CC[C@]12C	494
C[C@]12CC[C@@H](O)C[C@@H]1CC[C@@H]1[C@@H]2CC[C@]2(C)[C@@H](C#CBr)CC[C@@H]12	350
COc1ccc(C#C[C@H](O)[C@H]2CC[C@H]3[C@@H]4CC[C@H]5C[C@H](O)CC[C@]5(C)[C@H]4CC[C@]23C)cc1	1640
C#C[C@H](OC)[C@H]1CC[C@H]2[C@@H]3CC[C@H]4C[C@H](O)CC[C@]4(C)[C@H]3CC[C@]12C	924
